# Source: PubChem (several laboratories)
# MEKK2wt PB1 HTS: raises or lowers MEK5 binding to wildtype human MEKK2 PB1 domain | 290,000 compounds, 1.1% hits | binding response (% of control), % at 10 µM | Q9Y2U5 | bead flow cytometry, Alexa488-MEK5 binding to MEKK2 WT; actives lie on both sides; in the data active means binding response below about 67% or above about 130%
# MEKK3 PB1 HTS: MEKK3-MEK5 PB1 interaction, increase or decrease; Q99759; bead-based flow cytometry, Alexa488-MEK5 binding to MEKK3; actives lie on both sides; 0 = blocked by unlabeled MEK5, 100 = vehicle; binding response (% of control), % at 10 µM; 290,000 compounds, 1.4% hits; AID 1529;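 active means binding response more than 3 SD above or below the average of its plate-row segment, actives on both sides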;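 further: Alexa488 bead fluorescence after subtracting the streptavidin-only scavenger bead signal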
# PREPL inh: inhibits the human prolyl oligopeptidase-like enzyme; Q4J6C6; recombinant PREPL, fluorescence polarization activity-based probe; inhibition, % at 5.96 µM; 320,000 compounds, 0.68% hits; in the data active means inhibition above about 43%;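 further: 0% = enzyme with DMSO and 100% = wells lacking enzyme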
# UBC13 inh: inhibitors of human UBC13 polyubiquitin chain formation. P61088. TR-FRET. inhibition, % at 20 µM. 330,000 compounds, 0.47% hits; in the data active means inhibition above about 45%, passing the limit was not always enough
# Apaf-1 inh: blocks human Apaf-1 apoptosome activity; O14727; reconstituted apoptosome caspase-3 activity, DEVD-Rh110 fluorescence; inhibition, % at 20 µM; 330,000 compounds, 0.71% hits; AID 489030; active means inhibition of at least 40% at 20 µM;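 further: plate controls were DMSO wells for no effect and DEVD-CHO caspase inhibitor wells for full effect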
#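 Medium: Hepes buffer, pH 7.5 / System: biochemical Apaf-1 apoptosome reconstitution / Measured by: Rh110 fluorescence, excitation 480 nm, emission 540 nm / Times: compound with Apaf-1, dATP, procaspase-3 30 min, then 50 min reaction, room temperature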
# MEKK2mut PB1 HTS: signal of MEK5 binding to mutant human MEKK2 PB1 domain | percent response, % at 10 µM | 290,000 compounds, 0.35% hits | bead flow cytometry, Alexa488-MEK5 binding to MEKK2 mutant; in the data active means percent response above about 24%, passing the limit was not always enough
# Starred values were filed as active, the others as inactive; · = no result shown; ! = not confirmed by another sample; [ ] = another dose, or the depositor's remark. Most compounds without a hit are left out; they make up all but 3.1% or so of the library.
SMILES,MEKK2wt PB1 HTS,MEKK3 PB1 HTS,PREPL inh,UBC13 inh,Apaf-1 inh,MEKK2mut PB1 HTS
CN(C)CCN1C(=O)C2C(C(=O)Nc3cc(Cl)cc(Cl)c3)C3C=CC2(O3)C1C(=O)NC1CCCCC1 (centres undefined),96,94,31,2,7,2
N=c1n(CCN2CCCC2)c2ccccc2n1CC(O)c1ccc(Cl)c(Cl)c1 (centres undefined),152*,104,40,24,-10,4
Cc1cc(N2CCN(C)CC2)ccc1NC(=O)c1ccc(-c2ccc(Cl)cc2)o1,·,·,24,19,42*,·
CSc1ccccc1NC(=O)CN(C)C(=O)c1ccc(-n2cccn2)cc1,·,·,-3,7,-4,·
O=C(N/N=C/c1cccs1)c1cccc(NC(=O)c2ccc(Cl)cc2)c1,110,132*,-5,-8,-16,0
Cc1ccccc1/C=N/Nc1nc2ccccc2[nH]1,104,99,41,2,13,-13
CC1CCC(NC(=O)c2ccc3c(c2)OCO3)CC1 (centres undefined),108,107,12,0,10,14
O=C1C(Cl)=C(NCCCO)C(=O)c2ccccc21,103,102,0,-494,45*,2
Cc1ccc(/C=C2/SC(=S)N(C3CCCCC3)C2=O)o1,56*[inhibitor],86,0,-22,-33,-22
C/C(=C\c1ccccc1)C1Nc2cccc3cccc(c23)N1,·,·,15,-30,41*,·
CC12CCC(=O)N1C(C(=O)Nc1nc(-c3ccccc3Cl)cs1)CS2 (centres undefined),·,·,4,-2,27,·
Cc1ccccc1-c1nc(CS(=O)(=O)CC(=O)N2CCN(C)CC2)c(C)o1,107,104,7,-4,-1,2
CCOc1ccccc1NC(=O)COC(=O)c1nc2nccc(C)n2n1,·,·,6,12,-8,·
CCSCCC(NC1=CC(=O)CC(C)(C)C1)C(=O)O (centres undefined),105,105,-3,-5,49*,1
O=C(O)C1CCCN(S(=O)(=O)c2ccccc2)C1 (centres undefined),101,101,-14,-4,-2,-4
Cc1cc(SCC(=O)c2ccc3c(c2)OCO3)nc2ccccc12,38*,113,0,25,-1,39
COc1cc(C(=S)N2CCOCC2)cc(OC)c1OC(=O)c1ccc(C)cc1,107,103,·,-1,10,7
COc1cc2ccccc2cc1C(=O)N(CCN(C)C)c1nc2ccc(C)cc2s1,135*,100,-35,15,22,9
Cc1ccc(OCc2cc(C(=O)NC(C)Cc3cccc(C)n3)no2)cn1 (centres undefined),103,102,16,6,-2,0
Nc1cccnc1Sc1cccc(Cl)c1,100,98,-6,-25,76*,1
Oc1ccc(Cl)cc1C1=NNC(c2ccc(Cl)cc2)C1 (centres undefined),107,135*,4,-7,-6,0
CCOC(=O)N1CCN(C(=O)C(=O)c2cn(CC(=O)N3CCCCCC3)c3ccccc23)CC1,2.0*,97,11,-16,6,1
Nc1ccc(N2CCCCC2)c2nonc12,82,88,12,-93,97*,-5
CN(C)CCCN(C(=O)c1ccco1)c1nc2c(F)cc(F)cc2s1,96,96,-90,-1,-7,-10
COc1ccc(CN(C)CC(O)COc2ccc(-c3ccccc3)cc2)cc1OC (centres undefined),136*,105,-34,12,16,10
SMILES,MEKK2wt PB1 HTS,MEKK3 PB1 HTS,PREPL inh,UBC13 inh,Apaf-1 inh,MEKK2mut PB1 HTS
O=C(OCc1cc(Cl)ccc1OC(F)F)c1ccc([N+](=O)[O-])o1,96,100,-4,-6,66*,-3
CCOc1cccc2cc(C(=O)N3CCc4ccccc43)c(=O)oc12,5.0*,100,16,-1,-10,8
Cc1ccc(NS(=O)(=O)c2cccc(C(=O)NCC(c3ccco3)N3CCCCC3)c2)cc1 (centres undefined),112,103,-13,0,12,6
Cc1c(C)n(C)c2ccc(C(=O)NCCCN3CCCCC3C)cc12 (centres undefined),178*,108,24,18,18,35*
O=C(CCC1N=C2c3ccccc3N=C(SCc3ccc(Cl)cc3)N2C1=O)NCc1ccco1 (centres undefined),100,102,39,15,41*,3
COc1ccc(CCNC(=O)Cc2ccc(NS(=O)(=O)c3ccc(F)cc3)cc2)cc1OC,·,·,12,6,-6,·
COc1cc(/C=N/NC(=O)c2cc(-c3ccccc3)sc2N)cc(OC)c1OC,106,106,31,-3,-13,4
CCOC(=O)Oc1ccc2c(=O)c(Oc3cc(C)cc(C)c3)coc2c1,97,103,38,-10,9,3
Cc1cccc(C(=O)N/C(=C\c2ccc(C)o2)C(=O)O)c1,-3.0*,98,-7,12,-13,2
COc1cccc2c1O/C(=N\O)C(C(=O)Nc1ccc(C)cc1)C2 (centres undefined),102,100,9,6,-4,6
N#Cc1ccc(CN2CCN(CC(=O)NCCc3ccc(Cl)cc3Cl)CC2)cc1,151*,103,22,12,17,28*
C[n+]1ccc(C(=O)Nc2ccccc2Cl)cc1,103,99,0,-6,2,3
CC(=O)c1cccc(N(C(=O)CNC(=O)c2cccs2)C(C(=O)NCC2CCCO2)c2ccccc2)c1 (centres undefined),97,100,13,-5,5,5
CC1=CC(=O)c2ccccc2C1=O,103,82,-6,-4,-2,-2
O=C(CN1C(=O)c2ccccc2S1(=O)=O)NCc1ccc(F)cc1,94,72*[inhibitor],3,-2,-2,-6
COc1cccc(NC(=O)COC(=O)c2ccc(C)c(S(=O)(=O)N3CCCCC3)c2)c1,·,·,-7,8,1,·
CCN1CCN(S(=O)(=O)c2cc(OCC(=O)NC3CCCCC3)c(C)cc2Cl)CC1,3.0*[inhibitor],3.0*[inhibitor],13,-12,-2,-15
CCC(=O)Nc1nc(-c2ccc3c(c2)CC(C)N3S(C)(=O)=O)cs1 (centres undefined),-1.0*,99,5,1,-2,5
O=C(NC1CCCCC1)N(C1=NCCCCC1)c1ccc(Br)cc1,15*,106,-3,2,-5,4
N#Cc1c(SCc2ccccc2)nc(N2CCOCC2)c2c1CCCC2,90,102,14,10,6,-8
COc1ccc(CN(C)CC(O)COC(c2ccc(OC)cc2)c2ccc(OC)cc2)cc1 (centres undefined),147*,107,26,12,16,9
